ChEMBL document CHEMBL1150419, “Structure-activity relationships of a peptide inhibitor of the human FcRn:human IgG interaction” (Bioorg Med Chem, 2008)
Square brackets hold non-standard residues; d marks the D form. Peptide text beside a SMILES is read from it. NMeA = CN[C@@H](C)C(=O)O

Legend:
[1] = biological target: T1, IgG receptor FcRn large subunit p51 (Homo sapiens, UniProt P55899); test: Binding affinity to human FcRn at pH 6 by surface plasmon resonance assay
Procedure, shortened: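 Soluble human FcRn coupled to the dextran surface of a CM5 chip; peptide dilutions flowed over the chip. The equilibrium response at each dilution was plotted against concentration and fitted to a steady-state affinity model to give Kd.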

[2] = biological target: T1, IgG receptor FcRn large subunit p51; test: Inhibition of human IgG binding to soluble human FcRn by ELISA
Procedure, shortened: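 Biotinylated soluble human FcRn immobilized on neutravidin plates, incubated with hIgG (3 nM, constant) and peptide at varying concentrations for 2 h at 37 °C. After washing, bound hIgG detected with peroxidase-conjugated hIgG-specific Fab fragments.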

T1 sequence (P55899 whole entry): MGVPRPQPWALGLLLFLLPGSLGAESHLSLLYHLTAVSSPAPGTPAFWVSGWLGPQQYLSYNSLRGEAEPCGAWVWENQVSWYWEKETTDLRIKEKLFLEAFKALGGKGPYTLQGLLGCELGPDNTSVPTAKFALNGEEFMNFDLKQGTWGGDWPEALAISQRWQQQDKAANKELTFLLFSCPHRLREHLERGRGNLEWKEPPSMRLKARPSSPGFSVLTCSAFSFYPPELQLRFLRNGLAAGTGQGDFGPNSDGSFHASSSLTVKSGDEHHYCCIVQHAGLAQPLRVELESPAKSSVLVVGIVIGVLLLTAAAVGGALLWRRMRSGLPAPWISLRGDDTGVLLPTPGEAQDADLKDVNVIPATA

Kd [1] [µM]	IC50 [2] [µM]	Compound
2.3	23	CC(C)C[C@H](NC(=O)CN1CCCC[C@@H](NC(=O)[C@H](Cc2ccccc2)NC(=O)[C@H](Cc2cnc[nH]2)NC(=O)CNC(=O)[C@@H](NC(=O)[C@@H](NC(=O)[C@H](Cc2ccccc2)NC(=O)[C@@H](N)CCCN=C(N)N)C(C)C)[C@@H](C)O)C1=O)C(=O)N[C@@H](Cc1ccc(O)cc1)C(=O)N1CCC[C@H]1C(=O)N[C@@H](C)C(=O)O
26	107	C[C@H](NC(=O)CNC(=O)CNC(=O)[C@H](Cc1ccccc1)NC(=O)[C@H](Cc1cnc[nH]1)NC(=O)CNC(=O)[C@@H](NC(=O)[C@H](CS)NC(=O)[C@H](Cc1ccccc1)NC(=O)[C@H](CCCN=C(N)N)NC(=O)[C@@H](N)CCC(N)=O)[C@@H](C)O)C(=O)N[C@@H](Cc1ccc(O)cc1)C(=O)N1CCC[C@H]1C(=O)N[C@@H](CS)C(=O)N[C@@H](CC(N)=O)C(=O)NCC(=O)N1CCC[C@H]1C(=O)O (H-QRFCTGHFGGAYPCNGP-OH)
> 250	> 250	H-TGHFGGLYP-OH
34	239	CC(C)C[C@H](NC(=O)CNC(=O)CNC(=O)[C@H](Cc1ccccc1)NC(=O)[C@H](Cc1cnc[nH]1)NC(=O)CNC(=O)[C@@H](NC(=O)[C@@H](N)CS)[C@@H](C)O)C(=O)N[C@@H](Cc1ccc(O)cc1)C(=O)N1CCC[C@H]1C(=O)N[C@@H](CS)C(=O)N[C@@H](CC(N)=O)C(=O)NCC(=O)N1CCC[C@H]1C(=O)O (H-CTGHFGGLYPCNGP-OH)
> 100	> 250	CC(C)C[C@H](NC(=O)[C@@H]1CCCN1C(=O)[C@H]1CCCN1C(=O)[C@H](Cc1ccccc1)NC(=O)[C@H](Cc1cnc[nH]1)NC(=O)CNC(=O)[C@@H](NC(=O)[C@@H](NC(=O)[C@H](Cc1ccccc1)NC(=O)[C@H](CCCN=C(N)N)NC(=O)[C@@H](N)CCC(N)=O)C(C)(C)S)[C@@H](C)O)C(=O)N[C@@H](Cc1ccc(O)cc1)C(=O)N1CCC[C@H]1C(=O)N[C@@H](CS)C(=O)N[C@@H](CC(N)=O)C(=O)NCC(=O)N1CCC[C@H]1C(=O)O
0.83	8.1	CC(C)C[C@H](NC(=O)[C@@H](CCCN=C(N)N)NC(=O)CNC(=O)[C@H](Cc1ccccc1)NC(=O)[C@H](Cc1cnc[nH]1)NC(=O)CNC(=O)[C@@H](NC(=O)[C@@H](NC(=O)[C@H](Cc1ccccc1)NC(=O)[C@H](CCCN=C(N)N)NC(=O)[C@@H](N)CCC(N)=O)C(C)(C)S)[C@@H](C)O)C(=O)N[C@@H](Cc1ccc(O)cc1)C(=O)N1CCC[C@H]1C(=O)N[C@@H](CS)C(=O)N[C@@H](CC(N)=O)C(=O)NCC(=O)N1CCC[C@H]1C(=O)O
18	169	CC(C)C[C@H](NC(=O)CNC(=O)CNC(=O)[C@H](Cc1ccccc1)NC(=O)[C@H](Cc1cnc[nH]1)NC(=O)CNC(=O)[C@H](C)N(C)C(=O)[C@H](CS)NC(=O)[C@H](Cc1ccccc1)NC(=O)[C@H](CCCNC(=N)N)NC(=O)[C@@H](N)CCC(N)=O)C(=O)N[C@@H](Cc1ccc(O)cc1)C(=O)N1CCC[C@H]1C(=O)N[C@@H](CS)C(=O)N[C@@H](CC(N)=O)C(=O)NCC(=O)N1CCC[C@H]1C(=O)O (H-QRFC[NMeA]GHFGGLYPCNGP-OH)
0.059	2.1	CC(C)C[C@@H](C(=O)N[C@@H](Cc1ccc(O)cc1)C(=O)N1CCC[C@H]1C(=O)N[C@@H](CS)C(=O)O)N(C)C(=O)CNC(=O)CNC(=O)[C@H](Cc1ccccc1)NC(=O)[C@H](Cc1cnc[nH]1)NC(=O)CNC(=O)[C@@H](NC(=O)[C@@H](NC(=O)[C@H](Cc1ccccc1)NC(=O)[C@@H](N)CCCN=C(N)N)C(C)(C)S)[C@@H](C)O
0.28	2.3	CC(C)C[C@H](NC(=O)CN1CC[C@@H](NC(=O)[C@H](Cc2ccccc2)NC(=O)[C@H](Cc2cnc[nH]2)NC(=O)CNC(=O)[C@@H](NC(=O)[C@@H](NC(=O)[C@H](Cc2ccccc2)NC(=O)[C@@H](N)CCCN=C(N)N)C(C)(C)S)[C@@H](C)O)C1=O)C(=O)N[C@@H](Cc1ccc(O)cc1)C(=O)N1CCC[C@H]1C(=O)N[C@@H](CS)C(=O)O
5.1	40	CC(C)C[C@H](NC(=O)CNC(=O)CNC(=O)[C@H](Cc1ccccc1)NC(=O)[C@H](Cc1cnc[nH]1)NC(=O)CNC(=O)[C@@H](NC(=O)[C@H](CS)NC(=O)[C@H](Cc1ccccc1)NC(=O)[C@H](CCCNC(=N)N)NC(=O)[C@@H](N)CCC(N)=O)[C@@H](C)O)C(=O)N[C@@H](Cc1ccc(O)cc1)C(=O)N1CCC[C@H]1C(=O)N[C@@H](CS)C(=O)N[C@@H](CC(N)=O)C(=O)NCC(=O)N1CCC[C@H]1C(=O)O
230	16	CC(C)C[C@@H](C(=O)N[C@@H](Cc1ccc(O)cc1)C(=O)N1CCC[C@H]1C(=O)N[C@@H](CS)C(=O)O)N(C)C(=O)CN(C)C(=O)CNC(=O)[C@H](CCc1ccccc1)NC(=O)[C@H](Cc1cnc[nH]1)NC(=O)CNC(=O)[C@@H](NC(=O)[C@@H](NC(=O)[C@H](Cc1ccccc1)NC(=O)[C@H](CCCNC(=N)N)NC(=O)[C@@H](N)CCC(N)=O)C(C)(C)S)[C@@H](C)O
22	86	CC(C)C[C@H](NC(=O)CNC(=O)CNC(=O)[C@H](Cc1ccccc1)NC(=O)[C@H](Cc1cnc[nH]1)NC(=O)CNC(=O)[C@@H](NC(=O)[C@H](CCC(=O)O)NC(=O)[C@H](Cc1ccccc1)NC(=O)[C@H](CCCNC(=N)N)NC(=O)[C@@H](N)CCC(N)=O)[C@@H](C)O)C(=O)N[C@@H](Cc1ccc(O)cc1)C(=O)N1CCC[C@H]1C(=O)N[C@@H](CCN)C(=O)N[C@@H](CC(N)=O)C(=O)NCC(=O)N1CCC[C@H]1C(=O)O
0.84	1.6	CC(C)C[C@@H](C(=O)N[C@@H](Cc1ccc(O)cc1)C(=O)N1CCC[C@H]1C(=O)N[C@@H](CS)C(=O)O)N(C)C(=O)CN(C)C(=O)CNC(=O)[C@H](Cc1ccccc1)NC(=O)[C@H](Cc1cscn1)NC(=O)CNC(=O)[C@@H](NC(=O)[C@@H](NC(=O)[C@H](Cc1ccccc1)NC(=O)[C@@H](N)CCCN=C(N)N)C(C)(C)S)[C@@H](C)O
22	69	CC(C)C[C@H](NC(=O)[C@@H](C)NC(=O)[C@@H](C)NC(=O)[C@H](Cc1ccccc1)NC(=O)[C@H](Cc1cnc[nH]1)NC(=O)CNC(=O)[C@@H](NC(=O)[C@H](CS)NC(=O)[C@H](Cc1ccccc1)NC(=O)[C@H](CCCN=C(N)N)NC(=O)[C@@H](N)CCC(N)=O)[C@@H](C)O)C(=O)N[C@@H](Cc1ccc(O)cc1)C(=O)N1CCC[C@H]1C(=O)N[C@@H](CS)C(=O)N[C@@H](CC(N)=O)C(=O)NCC(=O)N1CCC[C@H]1C(=O)O
3.8	–	CC(C)C[C@H](NC(=O)[C@@H]1CCCN1C(=O)[C@@H](Cc1ccccc1)NC(=O)[C@H](Cc1ccccc1)NC(=O)[C@H](Cc1cnc[nH]1)NC(=O)CNC(=O)[C@@H](NC(=O)[C@@H](NC(=O)[C@H](Cc1ccccc1)NC(=O)[C@H](CCCNC(=N)N)NC(=O)[C@@H](N)CCC(N)=O)C(C)(C)S)[C@@H](C)O)C(=O)N[C@@H](Cc1ccc(O)cc1)C(=O)N1CCC[C@H]1C(=O)N[C@@H](CS)C(=O)N[C@@H](CC(N)=O)C(=O)NCC(=O)N1CCC[C@H]1C(=O)O
> 250	–	CC(C)C[C@H](NC(=O)CNC(=O)CNC(=O)[C@H](Cc1ccccc1)NC(=O)[C@H](Cc1cnc[nH]1)NC(=O)CNC(=O)[C@@H](NC(=O)[C@H](NC(=O)[C@H](Cc1ccccc1)NC(=O)[C@H](CCCNC(=N)N)NC(=O)[C@@H](N)CCC(N)=O)C(C)(C)S)[C@@H](C)O)C(=O)N[C@H](Cc1ccc(O)cc1)C(=O)N1CCC[C@H]1C(=O)N[C@H](CS)C(=O)N[C@@H](CC(N)=O)C(=O)NCC(=O)N1CCC[C@H]1C(=O)O
